# Sampled rows, rich in hits. Any-hit rate of the full collection: about 1.7%.
# Runt-CBFb FRET: inhibitors of RUNX1 Runt–CBFb binding, primary screen, biochemical, FRET, Cerulean-Runt, Venus-CBFb, uHTS; Runt-related transcription factor 1 (Homo sapiens) + Core-binding factor subunit beta …; Cerulean-Runt/Venus-CBFb FRET ratio 530/480, 1 h; inhibition, % at 20 µM; 220,000 compounds, 0.46% hits; AID 1496, 2009;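 active means inhibition over about 50% at 20 µM in the single-dose screen, limit read from the data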;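 further: 0% = DMSO wells and 100% = excess unlabeled CBFb competitor control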
# Target sequence (Q01196 whole entry, looked up): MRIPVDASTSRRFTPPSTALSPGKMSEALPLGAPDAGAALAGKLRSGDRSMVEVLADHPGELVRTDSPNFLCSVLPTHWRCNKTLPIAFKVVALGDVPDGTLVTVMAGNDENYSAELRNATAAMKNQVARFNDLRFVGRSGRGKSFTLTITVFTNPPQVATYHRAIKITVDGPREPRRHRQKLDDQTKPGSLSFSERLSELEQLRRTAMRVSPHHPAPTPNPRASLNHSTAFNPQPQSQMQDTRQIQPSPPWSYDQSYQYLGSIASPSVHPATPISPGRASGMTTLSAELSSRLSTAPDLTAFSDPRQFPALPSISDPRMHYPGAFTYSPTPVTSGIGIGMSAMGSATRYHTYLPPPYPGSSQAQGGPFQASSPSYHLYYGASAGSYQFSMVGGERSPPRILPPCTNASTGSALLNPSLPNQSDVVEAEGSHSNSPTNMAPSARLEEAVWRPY
# Target sequence (Q13951 whole entry, looked up): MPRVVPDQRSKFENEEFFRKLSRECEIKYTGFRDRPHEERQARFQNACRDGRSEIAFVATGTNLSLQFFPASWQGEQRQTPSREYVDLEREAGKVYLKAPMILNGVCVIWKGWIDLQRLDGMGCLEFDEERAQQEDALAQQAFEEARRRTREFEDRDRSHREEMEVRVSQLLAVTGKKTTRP
#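 Doses: 20 µM compound in 1% DMSO | Material: Cerulean-labeled Runt domain protein | Amount: Each fluorescent fusion protein 100 nM | Schedule: Two 1 h room-temperature incubations shielded from light | Measured by: FRET fluorescence | Evaluation: Loss of energy transfer signal | Controls: Unlabeled CBFb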
# Runt-SMMHC FRET: inhibitors of RUNX1 Runt–CBFb-SMMHC binding, primary screen, biochemical, FRET, Cerulean-Runt, Venus-CBFb-SMMHC, uHTS. inhibition, % at 20 µM. Runt-related transcription factor 1 (Homo sapiens) + Core-binding factor subunit beta …. AID 1434, 2008. 220,000 compounds, 0.74% hits. Cerulean-Runt/Venus-CBFb-SMMHC FRET ratio 530/480, 1 h;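 active means mean inhibition across duplicate retests at 20 µM reaching about 50%, limit read from the data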;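 further: 0% = DMSO wells and 100% = wells with excess untagged CBFb-SMMHC; inhibitors lower the FRET ratio by blocking Runt binding to CBFb-SMMHC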
# Vif imaging: HIV Vif self-association inhibitors, primary screen, imaging, HEK293T, single point | HEK293T cells, Vif self-association by quenched fluorescence, 24 h | inhibition, % at 7.49 µM | 340,000 compounds, 0.35% hits; in the data active means inhibition above about 50%, passing the limit was not always enough; inconclusive means no clear call, values can overlap the other calls; inactive means below about 31%
# RanGTP-Impb inh: inhibitors of RanGTP-importin-beta interaction, primary screen, biochemical, FRET, CFP-Ran, YFP-importin-beta, homogeneous. Ran GTPase (GTP-bound) - importin-beta complex. cell-free CFP-Ran/YFP-importin-beta FRET ratio. inhibition, % (test concentration not listed). 300,000 compounds, 1.1% hits. AID 2216, 2009;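 active means more than half of the replicate wells show a fall in the fluorescence ratio signal beyond about 16%, limit read from the data, passing the limit was not always enough; inconclusive means exactly half of the replicate wells pass the set limit; inactive means fewer than half of replicates pass the limit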;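 further: 0% = DMSO wells and 100% = Ran loaded with GDP instead of GTP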
# Rce1 inh: yeast Rce1p protease inhibitors, primary screen, biochemical, fluorescence, cell-free homogeneous; 290,000 compounds, 0.27% hits; calls only; AID 2563, 2010; yeast membranes, quenched prenylated peptide cleavage fluorescence; CAAX prenyl protease 2 (Saccharomyces cerevisiae (strain ATCC 204508 / S288c)), Q03530;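 active means fall in fluorescence gain of 50% or more versus controls, with final raw signal at or below 3038400; inconclusive means same 50% fall but final raw signal above 3038400; inactive means fall in fluorescence gain under 50%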;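 further: plate controls were neutral control wells for no effect and wells lacking membranes for full effect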
# Runt-CBFb TRFRET: inhibitors of RUNX1 Runt–CBFb binding, biochemical, TR-FRET. 480 compounds, 20% hits. inhibition, % at 20 µM. TR-FRET RUNX1 Runt domain-CBFb binding. AID 1502, 2009. shares compounds with Runt-CBFb FRET; in the data active means inhibition above about 40%
# * marks the source's active call; other numbers are inactive results; i = inactive; ? = inconclusive; / = not tested or not shown.
SMILES,Runt-CBFb FRET,Runt-SMMHC FRET,Vif imaging,RanGTP-Impb inh,Rce1 inh,Runt-CBFb TRFRET
O=C(c1cccc(S(=O)(=O)N2CCc3ccccc32)c1)N1CCN(c2ccccn2)CC1,-0.2,-44.4,-3.4,1.7,i,/
CCC1(c2ccc(F)cc2)NC(=O)N(CC(=O)Nc2ccccc2C)C1=O (stereo unspecified),/,/,2.5,1.1,i,/
Cc1nn(C)c(Sc2ccccc2N)c1[N+](=O)[O-],54.7*,51.0,-4.2,-1.4,i,13.8
COC(=O)C(C)n1nnc2sc(-c3ccccc3)cc2c1=O (stereo unspecified),58.3*,124.3*,-24.2,/,i,-98.3
Cc1cc(C)n(-c2ccc(NC(=O)C3CCN(Cc4ccc(C)o4)CC3)cc2)n1,/,/,-6.8,?,i,/
COc1ccc(NS(=O)(=O)c2cccc(C(=O)NCc3ccccn3)c2)cc1,/,/,-1.5,-3.4,i,/
CC(C)(C)OC(=O)N1CCc2onc(-c3ccc(N)cc3)c2C1=O,/,/,-3.2,/,/,/
CCOC(=O)c1c(NC(=S)Nc2ccc(OCC)cc2)sc2c1CCN(C)C2,82.4*,51.9*,6.0,18.7*,i,13.3
c1ccc(N2CCN(c3nc4cc5c(cc4s3)OCCO5)CC2)cc1,0.9,2.9,-21.0,8.9,i,/
Cc1ccccc1-c1nnc(SCC(=O)NC2CCCC2)n1C,/,/,15.2,2.8,i,/
COc1ccccc1N1CCN(/N=C/c2cc(OC)c(O)c(OC)c2)CC1,59.4*,47.0,18.3,4.4,i,35.3
c1ccc(-c2onc3cc4c(cc23)OCCO4)cc1,77.4*,103.9*,-6.7,6.3,i,11.1
Cc1ccccc1-n1nnnc1SCC(=O)NCC1CCCO1 (stereo unspecified),1.1,-4.4,-7.7,-1.1,i,/
S=c1nccc(-c2cccs2)[nH]1,65.1*,49.7,12.4,3.2,/,6.2
CCNC(=S)N(Cc1cc2c(C)ccc(C)c2[nH]c1=O)C1CCCC1,59.6*,28.1,-7.6,1.8,i,23.2
COC(=O)c1ccc(CS(=O)(=O)c2ccc(C)cc2)o1,/,/,/,-3.8,i,/
N#CC1=C(N)N(c2ccccc2)C(=O)C1,-4.9,-26.2,4.4,-4.5,/,/
O=c1oc2c(-c3ccc([N+](=O)[O-])cc3)cc(O)cc2s1,56.0*,3.7,?,6.7,i,-7.8
COc1ccc(S(=O)(=O)NCc2csc(C)n2)cc1OC,/,/,-6.3,-5.1,i,/
COc1cc2c(cc1/C=C/C(=O)O)OC(C)C2 (stereo unspecified),3.4,4.0,-18.7,5.7,?,/
Nc1cccnc1Sc1ccc([N+](=O)[O-])cn1,53.7*,60.2,5.0,1.5,i,-4.7
CCCCn1c(N)c(N(CC(C)C)C(=O)c2ccc(S(=O)(=O)N3CCCCC3)cc2)c(=O)[nH]c1=O,/,/,4.2,4.1,i,/
CC(=O)c1cccc(Nc2nc(-c3ccccc3)nc3ccccc23)c1,/,/,-21.7,-4.8,i,/
COc1cc([N+](=O)[O-])ccc1NC(=O)CSc1ccccn1,1.6,-5.3,-8.1,1.3,i,/
CCNC(=S)N(Cc1cc2cc(C)ccc2[nH]c1=O)C1CCCC1,57.7*,43.4,41.4,-4.8,i,12.9
SMILES,Runt-CBFb FRET,Runt-SMMHC FRET,Vif imaging,RanGTP-Impb inh,Rce1 inh,Runt-CBFb TRFRET
CCCCn1c(-c2ccncc2)nc2c1c(=O)[nH]c(=O)n2CC(C)C,75.3*,1.6,56.9*,3.0,i,-9.8
CCCCc1cc(=O)oc2c(CN(C)C)c(O)c(Cl)cc12,74.7*,156.0*,-2.7,/,?,-7.1
O=C(Nc1ccccc1)C(Cc1ccccc1)c1ccccc1 (stereo unspecified),/,/,31.4,/,/,/
CC(=O)N1CC=C2C(C#N)=C(N)C(C#N)(C#N)C(C)C2C1 (stereo unspecified),6.7,3.6,-1.7,-2.2,i,/
Cc1cc(O)cc2c1C(=O)/C(=C/c1ccco1)O2,/,/,-0.9,-27.0,i,/
O=C(COc1ccc(F)cc1Br)NCc1nnc2ccccn12,/,/,-4.0,/,/,/
O=C(O)c1ccccc1C(=O)NC1CCCCNC1=O (stereo unspecified),0.7,-2.3,-17.7,-0.7,i,/
CCc1cc2c(=O)c(-c3nc4ccccc4n3C)c(C)oc2c(CN(CC)CC)c1O,-0.7,3.1,-7.1,-2.9,i,/
Cc1ccc(S(=O)(=O)N2CCCCC2)cc1C(=O)OC(C)C(=O)NC1CCCCC1C (stereo unspecified),/,/,10.6,/,/,/
CC1CCCCC1NC(=O)C(C)N1C(=O)c2ccccc2C1=O (stereo unspecified),/,/,2.2,/,/,/
Nc1cc(C(=O)OCC(=O)NCCCc2ccccc2)ccc1Cl,/,/,23.4,3.4,i,/
N#CC1=C2SCCN2C(=O)C(C#N)C12CCCCC2 (stereo unspecified),55.6*,-3.0,0.4,3.9,i,1.1
Cc1ccc(C)c(/C=N/Nc2nc3ccccc3c(=O)n2O)c1,50.7*,19.0,-2.9,0.4,i,-0.7
CCSc1nnc(NC(=O)C2CCCN(S(=O)(=O)c3cnc[nH]3)C2)s1 (stereo unspecified),64.2*,0.5,5.7,-1.6,i,-10.2
CCOc1ccc(S(=O)(=O)N2CCCCC2)cc1NC(=O)c1c(CC)noc1C,/,/,3.6,/,i,/
CC(=O)Oc1ccc2ccc(=O)oc2c1,51.2*,85.2*,11.2,12.9,i,38.9
CCOC(=O)c1ccccc1NC(=O)COc1ccccc1,-3.1,1.1,-4.0,-1.0,i,/
CC(NC(=O)OC(C)(C)C)C(=O)Oc1ccc2ccc(=O)oc2c1 (stereo unspecified),68.2*,112.6*,2.6,/,/,36.4
O=C(O)c1cc(Cl)ccc1-c1ccc(/C=C/c2cc(C(F)(F)F)[nH]c(=O)n2)o1,51.9*,91.5*,5.4,-377.6,i,28.7
COc1ccc(CNC(=O)c2ccc(Cl)c(NC3=NC4CS(=O)(=O)CC4S3)c2)cc1 (stereo unspecified),/,/,10.2,0.2,i,/
COc1cc(Cl)c(C)cc1NC(=S)NN,51.4*,30.5,-3.7,1.5,i,15.6
COc1ccc(/C=N/NC(=O)c2nc(-c3ccccc3)n(-c3ccccc3)n2)cc1OC,76.0*,-5.4,5.6,0.6,i,-9.7
CCN(CC)c1ccc(/C=N/NC(=O)c2ccco2)c(O)c1,74.8*,81.6*,-1.9,62.9*,i,20.3
COc1ccc(CCn2c(N)c(C(=O)NCc3ccco3)c3nc4ccccc4nc32)cc1,57.7*,78.7*,23.4,57.6*,i,25.8
O=C(Nc1ccc(Cl)c(-c2nc3ccccc3[nH]2)c1)c1ccc2c(c1)OCO2,64.9*,-5.4,-11.7,0.1,i,-121.3

# High-throughput results deposited in PubChem by several laboratories.
